Assays:
[1] = biological target: T1, D(2) dopamine receptor (Homo sapiens, UniProt P14416); experiment: In vitro for its ability to displace [3H]- spiperone from cloned human dopamine D2 short receptor expressed in CHO cells; assay type: cell-based
In short: (§1)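 [3H]Spiperone displacement from cloned human dopamine receptors stably expressed in CHO cells: D2long, D2short, D3 and D4.4 (the D4 line used the D4.4 variant). Ki values were determined.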

[2] = biological target: T1, D(2) dopamine receptor; experiment: In vitro for its ability to displace [3H]- spiperone from cloned human dopamine D2 long receptor expressed in CHO cells; assay type: cell-based; in short: as §1
[3] = biological target: D(1A) dopamine receptor (Bos taurus, UniProt Q95136); experiment: In vitro for its ability to displace [3H]- SCH 23390 from Dopamine receptor D1 in bovine striatal membrane […]; assay type: cell-based, Striatum
In short: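 D1 affinity was measured with bovine striatal membrane preparations and the D1-selective antagonist [3H]SCH 23390 as radioligand. Ki values were determined.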

[4] = biological target: T2, D(4) dopamine receptor (Homo sapiens, UniProt P21917); experiment: In vitro for its ability to displace [3H]- spiperone from cloned human Dopamine receptor D4 expressed in CHO cells; assay type: cell-based; in short: as §1
T2 sequence (P21917 whole entry): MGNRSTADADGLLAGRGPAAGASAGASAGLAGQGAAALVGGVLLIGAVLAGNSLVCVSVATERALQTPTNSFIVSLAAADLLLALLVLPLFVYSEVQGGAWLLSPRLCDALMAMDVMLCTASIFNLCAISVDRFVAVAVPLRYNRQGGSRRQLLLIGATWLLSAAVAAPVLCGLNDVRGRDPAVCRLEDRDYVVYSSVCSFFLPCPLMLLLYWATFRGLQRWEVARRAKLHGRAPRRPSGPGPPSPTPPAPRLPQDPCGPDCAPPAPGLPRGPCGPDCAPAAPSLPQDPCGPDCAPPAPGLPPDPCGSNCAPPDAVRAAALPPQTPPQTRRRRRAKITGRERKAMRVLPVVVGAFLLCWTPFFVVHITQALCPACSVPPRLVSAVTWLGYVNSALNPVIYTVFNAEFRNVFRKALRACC

[5] = biological target: D(3) dopamine receptor (Homo sapiens, UniProt P35462); experiment: Displacement of [3H]spiperone from human Dopamine receptor D3 expressed in CHO cells; assay type: cell-based; in short: as §1
[6] = In vitro for its ability to displace [3H]- ketanserin from 5-hydroxytryptamine 2 receptor in porcine brain homogenate; assay type: tissue-based
In short: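 5-HT2 binding was measured in porcine brain homogenates by displacement of [3H]ketanserine. Ki values were determined.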

[7] = biological target: T1, D(2) dopamine receptor; experiment: In vitro for its ability to displace [3H]- spiperone from cloned human Dopamine receptor D2L expressed in CHO cells; assay type: cell-based; in short: as §1

T1 sequence (P14416 whole entry): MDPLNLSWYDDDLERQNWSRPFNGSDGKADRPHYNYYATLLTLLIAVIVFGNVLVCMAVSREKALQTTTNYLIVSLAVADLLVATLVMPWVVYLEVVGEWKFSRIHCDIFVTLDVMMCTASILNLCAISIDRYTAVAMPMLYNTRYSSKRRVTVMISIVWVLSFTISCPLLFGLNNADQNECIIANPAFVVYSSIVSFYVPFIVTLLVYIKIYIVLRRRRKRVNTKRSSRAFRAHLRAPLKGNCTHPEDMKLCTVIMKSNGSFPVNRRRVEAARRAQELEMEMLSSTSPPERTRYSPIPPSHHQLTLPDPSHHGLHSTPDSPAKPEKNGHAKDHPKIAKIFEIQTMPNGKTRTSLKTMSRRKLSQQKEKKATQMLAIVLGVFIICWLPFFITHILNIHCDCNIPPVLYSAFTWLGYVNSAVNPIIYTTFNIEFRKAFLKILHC
Chain of D(1A) dopamine receptor (Q95136 whole entry): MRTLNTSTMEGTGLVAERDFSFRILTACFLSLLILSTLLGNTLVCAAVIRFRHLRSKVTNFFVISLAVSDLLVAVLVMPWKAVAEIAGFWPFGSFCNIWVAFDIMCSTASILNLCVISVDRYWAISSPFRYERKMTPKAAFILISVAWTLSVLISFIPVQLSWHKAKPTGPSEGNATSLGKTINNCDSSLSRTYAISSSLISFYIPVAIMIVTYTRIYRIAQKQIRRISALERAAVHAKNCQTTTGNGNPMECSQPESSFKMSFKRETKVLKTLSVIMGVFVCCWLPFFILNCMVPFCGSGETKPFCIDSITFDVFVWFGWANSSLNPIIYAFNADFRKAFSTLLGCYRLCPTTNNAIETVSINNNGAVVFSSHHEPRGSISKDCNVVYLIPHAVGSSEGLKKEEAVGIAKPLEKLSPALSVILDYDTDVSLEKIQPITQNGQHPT
Chain of D(3) dopamine receptor (P35462 whole entry): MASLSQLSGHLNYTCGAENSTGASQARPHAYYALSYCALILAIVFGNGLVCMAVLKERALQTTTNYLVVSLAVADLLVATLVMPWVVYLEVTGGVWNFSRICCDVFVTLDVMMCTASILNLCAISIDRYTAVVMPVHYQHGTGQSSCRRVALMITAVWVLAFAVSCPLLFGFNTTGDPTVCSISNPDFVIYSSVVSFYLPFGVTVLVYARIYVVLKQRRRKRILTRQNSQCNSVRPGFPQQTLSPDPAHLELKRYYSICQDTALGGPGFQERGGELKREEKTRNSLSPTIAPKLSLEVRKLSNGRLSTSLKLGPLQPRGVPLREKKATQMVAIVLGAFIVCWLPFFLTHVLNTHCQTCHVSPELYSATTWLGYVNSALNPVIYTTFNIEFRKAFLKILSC

| Compound | Ki [1] | Ki [2] | Ki [3] | Ki [4] | Ki [5] | Ki [6] | Ki [7] | Ki ([5]; cho) |
| --- | --- | --- | --- | --- | --- | --- | --- | --- |
| COc1ccc(Br)cc1C1=N[C@@H](CN2CCN(c3ccccc3)CC2)CO1 (stereo in doubt) | 110 nM | 400 nM | 2000 nM | 390 nM | 1000 nM |  |  |  |
| c1ccc(C2=N[C@@H](CN3CCN(c4ccccc4)CC3)CS2)cc1 (stereo in doubt) | 720 nM | 1100 nM | 4500 nM | 1200 nM | 1200 nM |  |  |  |
| C[C@@H]1OC(c2ccccc2)=N[C@H]1CN1CCN(c2ccccc2)CC1 (stereo in doubt) | 320 nM | 820 nM | 2000 nM | 440 nM | 710 nM |  |  |  |
| c1ccc(C2=N[C@@H](CN3CCN(c4ccccc4)CC3)CO2)cc1 (stereo in doubt) | 330 nM | 690 nM | 4000 nM | 410 nM | 690 nM |  |  |  |
| COc1ccc(Br)cc1C1=N[C@@H](CN2CCN(c3ccccc3)CC2)[C@@H](C)O1 (stereo in doubt; 4d) | 2400 nM | 3700 nM | 3500 nM | 290 nM | 2500 nM |  |  |  |
| c1ccc(C2=N[C@@H](CN3CCN(c4ccccc4)CC3)CS2)cc1 (stereo in doubt; 4f) | 1100 nM | 1500 nM | 16000 nM | 1800 nM |  |  |  | 1200 nM |

The remaining compounds from weak to strong by Ki [1], led by results:

| Ki [1] | Ki [2] | Ki [3] | Ki [4] | Ki [5] | Ki [6] | Ki [7] | Compound | Ki ([5]; cho) |
| --- | --- | --- | --- | --- | --- | --- | --- | --- |
| 18000 nM | 21000 nM | 480 nM | 3300 nM | 10000 nM |  |  | COc1ccc(Br)cc1C1=N[C@@H](CN2CCN(c3ccccc3)CC2)[C@@H](C)O1 (stereo in doubt) |  |
| 11000 nM |  | 12000 nM |  | 7100 nM | 870 nM | 10000 nM | c1ccc(C2=NC[C@H](CN3CCN(c4ccccc4)CC3)N2)cc1 (stereo in doubt; 4e) |  |
| 10000 nM | 14000 nM |  |  | 9000 nM |  |  | c1ccc(C2=NC[C@H](CN3CCN(c4ccccc4)CC3)N2)cc1 (stereo in doubt) |  |
| 1900 nM | 3200 nM | 20000 nM | 700 nM | 2700 nM |  |  | C[C@@H]1OC(c2ccccc2)=N[C@H]1CN1CCN(c2ccccc2)CC1 (stereo in doubt; 4b) |  |
| 1100 nM | 1700 nM | 9700 nM | 340 nM | 3300 nM |  |  | c1ccc(C2=N[C@@H](CN3CCN(c4ccccc4)CC3)CO2)cc1 (stereo in doubt; 4a) |  |
| 900 nM | 2200 nM | 9000 nM | 1600 nM | 5200 nM |  |  | COc1ccc(Br)cc1C1=N[C@@H](CN2CCN(c3ccccc3)CC2)CO1 (stereo in doubt; 4c) |  |
